# “Also recorded” adds a separate entry of the source.
# Experiments:
# [1] = tested on: sstr2-transfected HCT116 cells; experiment: Cellular internalization assay; type: cell-based
# [2] = Biodistribution in mice bearing subcutaneous sstr2-transfected HCT116 tumours; type: in vivo; settings: mouse, n = 4; for tissue uptake at 1 h: 1 h p.i.; for tissue uptake at 4 h: 4 h p.i.; for tissue uptake at 24 h: 24 h p.i.
# Outline: (§1)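 Mice with subcutaneous sstr2-transfected HCT116 tumours received the 64Cu-labelled test conjugate. Activity was measured in blood, liver, kidney, muscle, bone, adrenal, pancreas and tumour at 1, 4 and 24 h p.i. A blocking group received co-administered Y3-TATE, assessed at 4 h p.i. Tumour-to-blood, -muscle, -kidney and -liver ratios were calculated. n = 4 per group; P-values were reported for group comparisons.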
# [3] = tested on: sstr2-transfected HCT116 tumours; experiment: as above; type: in vivo
# Outline: as §1
# [4] = PET/CT imaging at 2 h p.i. in mice bearing sstr2-transfected HCT116 xenografts; type: in vivo; settings: mouse, tumour, tumour standard uptake value (SUV), n = 2
# Outline: (§2)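 PET/CT imaging was done at 2 h p.i. with the 64Cu-labelled test conjugate. Mice bore subcutaneously implanted sstr2-transfected HCT116 xenografts. The blocked mouse was co-administered Y3-TATE (10 mg/kg). Tumour standard uptake value (SUV) was read from the images.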
# [5] = tested on: sstr2-transfected HCT116 tumours; experiment: as above; type: in vivo; settings: with the exception of kidneys
# Outline: as §2
compound,measurement,setting,value
"C[C@@H](O)[C@H](NC(=O)[C@@H]1CSSC[C@H](NC(=O)[C@@H](Cc2ccccc2)NC(=O)Cn2cc(CN3CCCN4CCN(CCCN(CP(=O)(O)O)CC4)CC3)nn2)C(=O)N[C@@H](Cc2ccc(O)cc2)C(=O)N[C@H](Cc2c[nH]c3ccccc23)C(=O)N[C@@H](CCCCN)C(=O)N[C@@H]([C@@H](C)O)C(=O)N1)C(=O)O (64Cu complex, metal not drawn) [Compound 6]",internalized,"[1]; after 4 h, sstr2-transfected HCT116 cells",38 %ID/mg protein
same,"surface bound, and thus internalized 6, blocked by excess Y3-TATE","[1]; cells pre-incubated with excess Y3-TATE, P < 0.0001, n = 3",More than 95%
same,"internalization, in words",[1]; sstr2-transfected HCT116 cells,"internalized rapidly and specifically; also recorded: quickly bound to the cell surface, and was steadily internalized"
same,tissue uptake at 1 h,"[2]; adrenal, Adrenal uptake",1.14 ± 0.46 %ID/g
same,tissue uptake at 4 h,"[2]; adrenal, Adrenal uptake, blocked with co-administration of Y3-TATE",0.37 ± 0.05 %ID/g
same,tissue uptake at 4 h,"[2]; adrenal, Adrenal uptake",1.24 ± 0.4 %ID/g
same,tissue uptake at 1 h,"[2]; blood, Blood uptake",0.34 ± 0.13 %ID/g
same,tissue uptake at 4 h,"[2]; blood, Blood uptake, blocked with co-administration of Y3-TATE",0.22 ± 0.04 %ID/g
same,tissue uptake at 4 h,"[2]; blood, Blood uptake",0.2 ± 0.03 %ID/g
same,tissue uptake at 24 h,"[2]; blood, Blood uptake",0.15 ± 0.06 %ID/g
same,tissue uptake at 1 h,"[2]; bone, Bone uptake",0.46 ± 0.16 %ID/g
same,tissue uptake at 4 h,"[2]; bone, Bone uptake, blocked with co-administration of Y3-TATE",0.2 ± 0.04 %ID/g
same,tissue uptake at 4 h,"[2]; bone, Bone uptake",0.5 ± 0.24 %ID/g
same,tissue uptake at 24 h,"[2]; bone, Bone uptake",0.35 ± 0.1 %ID/g
same,tissue uptake at 1 h,"[2]; kidney, Kidney uptake",15.9 ± 3.03 %ID/g
same,tissue uptake at 4 h,"[2]; kidney, Kidney uptake, blocked with co-administration of Y3-TATE",16.1 ± 5.03 %ID/g
same,tissue uptake at 4 h,"[2]; kidney, Kidney uptake",21 ± 2.84 %ID/g
same,tissue uptake at 24 h,"[2]; kidney, Kidney uptake",14.7 ± 2.53 %ID/g
same,tissue uptake at 1 h,"[2]; liver, Liver uptake",1.13 ± 0.16 %ID/g
same,tissue uptake at 4 h,"[2]; liver, Liver uptake, blocked with co-administration of Y3-TATE",1.32 ± 0.3 %ID/g
same,tissue uptake at 4 h,"[2]; liver, Liver uptake",1.3 ± 0.1 %ID/g
same,tissue uptake at 24 h,"[2]; liver, Liver uptake",1.05 ± 0.1 %ID/g
same,tissue uptake at 1 h,"[2]; muscle, Muscle uptake",0.22 ± 0.15 %ID/g
same,tissue uptake at 4 h,"[2]; muscle, Muscle uptake, blocked with co-administration of Y3-TATE",0.09 ± 0.03 %ID/g
same,tissue uptake at 4 h,"[2]; muscle, Muscle uptake",0.07 ± 0.02 %ID/g
same,tissue uptake at 24 h,"[2]; muscle, Muscle uptake",0.06 %ID/g
same,tissue uptake at 1 h,"[2]; pancreas, Pancreas uptake",6.71 ± 0.22 %ID/g
same,tissue uptake at 4 h,"[2]; pancreas, Pancreas uptake, blocked with co-administration of Y3-TATE",0.3 ± 0.07 %ID/g
same,tissue uptake at 4 h,"[2]; pancreas, Pancreas uptake",4.41 ± 0.95 %ID/g
same,tissue uptake at 24 h,"[2]; pancreas, Pancreas uptake",1.84 ± 0.64 %ID/g
same,tissue uptake at 1 h,"[2]; tumour, Tumour uptake",4.73 ± 1.17 %ID/g
same,tissue uptake at 4 h,"[2]; tumour, Tumour uptake, blocked with co-administration of Y3-TATE",0.69 ± 0.22 %ID/g
same,tissue uptake at 4 h,"[2]; tumour, Tumour uptake",7.54 ± 1.43 %ID/g
same,tissue uptake at 24 h,"[2]; tumour, Tumour uptake",4.39 ± 1.71 %ID/g
same,"kidney uptake, in words","[3]; 1, 4, and 24 h p.i.",consistently high uptake
same,"uptake in sstr2-expressing organs (adrenal, pancreas, tumour), in words","[3]; 1, 4, and 24 h p.i.",high tracer uptake
same,blocking of tumour uptake by co-administered Y3-TATE,"[3]; 4 h p.i., P < 0.0001, n = 4",91%
same,blocking of adrenal uptake by co-administered Y3-TATE,"[3]; 4 h p.i., P = 0.0051, n = 4",70%
same,"in vivo stability of the copper complex, in words",[3]; inferred from relatively low liver activity,reasonable in vivo stability
same,time of maximum tumour uptake,"[3]; p.i., n = 4",4 h
same,SUV at 2 h,[4],2.25 ± 0.49 SUV
same,"tumour uptake and contrast by PET/CT, in words",[5],excellent tumour uptake and contrast
